Data: ChEMBL document CHEMBL4689842, “EUbOPEN Chemogenomics Library wave 1” (2021)
Values joined by “and” are separate entries in the source; they are usually repeats but may differ in a detail not shown here. Identical values can stand only once.

Test system: Fibroblast
Experiment: Multiplex assay against human fibroblast
Format: toxicity, cell-based
Outline: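 Live cells were stained at seeding with Hoechst33342, BioTracker Green Microtubule Cytoskeleton Dye, MitoTracker Red and Annexin V Alexa Fluor 680. Following compound addition, they were imaged on a CQ1 microscope at 37°C and 5% CO2 and gated by CellPathfinder machine learning into Hoechst high-intensity objects or normal cells, with normal cells split into healthy, pyknosed or fragmented nuclei and pyknosed cells into mitotic or apoptotic. Tubulin, mitochondrial-mass and membrane-permeability phenotypes are per cents of healthy-nucleus cells.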

[1] = 12 h, 1 µM, compound concentration 1 uM, replicate 1
[2] = 12 h, 1 µM, compound concentration 1 uM, replicate 2
[3] = 12 h, 10 µM, compound concentration 10 uM, replicate 1
[4] = 12 h, 10 µM, compound concentration 10 uM, replicate 2
[5] = 24 h, 1 µM, compound concentration 1 uM, replicate 1
[6] = 24 h, 1 µM, compound concentration 1 uM, replicate 2
[7] = 24 h, 10 µM, compound concentration 10 uM, replicate 1
[8] = 24 h, 10 µM, compound concentration 10 uM, replicate 2
[9] = 48 h, 1 µM, compound concentration 1 uM, replicate 1
[10] = 48 h, 1 µM, compound concentration 1 uM, replicate 2
[11] = 48 h, 10 µM, compound concentration 10 uM, replicate 1
[12] = 48 h, 10 µM, compound concentration 10 uM, replicate 2

`O=C1NCN(c2ccccc2)C12CCN(CCCOc1ccc(F)cc1)CC2` [SPIRAMIDE] was tested, and the “Population Apoptotic (%)” value [1] was 75%, the “Population Fragmented Nuclei (%)” value [1] was 40% and the “Population Healthy Nuclei (%)” value [1] was 31%. For the same compound, the “Population Hoechst High Intensity Objects (%)” value [1] was 15%, the “Population Membrane Permeable-Phenotype (%)” value [1] was 22% and the “Population Mitochondria Different-Phenotype (%)” value [1] was 11%. The “Population Mitotic Cells (%)” value [1] was 24%, the “Population Normal (%)” value [1] was 84% and the “Population Pyknosed Nuclei (%)” value [1] was 28%. The “Population Tubulin-Different-Phenotype (%)” value [1] was 33%, the “Total Cell Count” value [1] was 136 and the “Population Apoptotic (%)” value [2] was 0%. For the same compound, the “Population Fragmented Nuclei (%)” value [2] was 10%, the “Population Healthy Nuclei (%)” value [2] was 88% and the “Population Hoechst High Intensity Objects (%)” value [2] was 7%. For the same compound, the “Population Membrane Permeable-Phenotype (%)” value [2] was 0%, the “Population Mitochondria Different-Phenotype (%)” value [2] was 10% and the “Population Mitotic Cells (%)” value [2] was 100%. For the same compound, the “Population Normal (%)” value [2] was 92%, the “Population Pyknosed Nuclei (%)” value [2] was 1% and the “Population Tubulin-Different-Phenotype (%)” value [2] was 6%. For the same compound, the “Total Cell Count” value [2] was 74, the “Population Apoptotic (%)” value [3] was 66% and the “Population Fragmented Nuclei (%)” value [3] was 25%. For the same compound, the “Population Healthy Nuclei (%)” value [3] was 44%, the “Population Hoechst High Intensity Objects (%)” value [3] was 13% and the “Population Membrane Permeable-Phenotype (%)” value [3] was 6%. The “Population Mitochondria Different-Phenotype (%)” value [3] was 54%, the “Population Mitotic Cells (%)” value [3] was 33% and the “Population Normal (%)” value [3] was 86%. The “Population Pyknosed Nuclei (%)” value [3] was 30%, the “Population Tubulin-Different-Phenotype (%)” value [3] was 82% and the “Total Cell Count” value [3] was 162. For the same compound, the “Population Apoptotic (%)” value [4] was 50%, the “Population Fragmented Nuclei (%)” value [4] was 3% and the “Population Healthy Nuclei (%)” value [4] was 88%. For the same compound, the “Population Hoechst High Intensity Objects (%)” value [4] was 8%, the “Population Membrane Permeable-Phenotype (%)” value [4] was 2% and the “Population Mitochondria Different-Phenotype (%)” value [4] was 27%. For the same compound, the “Population Mitotic Cells (%)” value [4] was 50%, the “Population Normal (%)” value [4] was 91% and the “Population Pyknosed Nuclei (%)” value [4] was 7%. The “Population Tubulin-Different-Phenotype (%)” value [4] was 12%, the “Total Cell Count” value [4] was 91 and the “Population Apoptotic (%)” value [5] was 57%. For the same compound, the “Population Fragmented Nuclei (%)” value [5] was 31%, the “Population Healthy Nuclei (%)” value [5] was 45% and the “Population Hoechst High Intensity Objects (%)” value [5] was 13%. For the same compound, the “Population Membrane Permeable-Phenotype (%)” value [5] was 25%, the “Population Mitochondria Different-Phenotype (%)” value [5] was 5% and the “Population Mitotic Cells (%)” value [5] was 42%. The “Population Normal (%)” value [5] was 86%, the “Population Pyknosed Nuclei (%)” value [5] was 22% and the “Population Tubulin-Different-Phenotype (%)” value [5] was 44%. For the same compound, the “Total Cell Count” value [5] was 132, the “Population Apoptotic (%)” value [6] was 0% and the “Population Fragmented Nuclei (%)” value [6] was 7%. The “Population Healthy Nuclei (%)” value [6] was 89%, the “Population Hoechst High Intensity Objects (%)” value [6] was 6% and the “Population Membrane Permeable-Phenotype (%)” value [6] was 2%. For the same compound, the “Population Mitochondria Different-Phenotype (%)” value [6] was 7%, the “Population Mitotic Cells (%)” value [6] was 100% and the “Population Normal (%)” value [6] was 93%. The “Population Pyknosed Nuclei (%)” value [6] was 3%, the “Population Tubulin-Different-Phenotype (%)” value [6] was 7% and the “Total Cell Count” value [6] was 76. The “Population Apoptotic (%)” value [7] was 70%, the “Population Fragmented Nuclei (%)” value [7] was 20% and the “Population Healthy Nuclei (%)” value [7] was 60%. For the same compound, the “Population Hoechst High Intensity Objects (%)” value [7] was 16%, the “Population Membrane Permeable-Phenotype (%)” value [7] was 10% and the “Population Mitochondria Different-Phenotype (%)” value [7] was 44%. The “Population Mitotic Cells (%)” value [7] was 29%, the “Population Normal (%)” value [7] was 83% and the “Population Pyknosed Nuclei (%)” value [7] was 18%. For the same compound, the “Population Tubulin-Different-Phenotype (%)” value [7] was 85%, the “Total Cell Count” value [7] was 177 and the “Population Apoptotic (%)” value [8] was 27%. The “Population Fragmented Nuclei (%)” value [8] was 3%, the “Population Healthy Nuclei (%)” value [8] was 78% and the “Population Hoechst High Intensity Objects (%)” value [8] was 6%. For the same compound, the “Population Membrane Permeable-Phenotype (%)” value [8] was 2%, the “Population Mitochondria Different-Phenotype (%)” value [8] was 21% and the “Population Mitotic Cells (%)” value [8] was 72%. The “Population Normal (%)” value [8] was 93%, the “Population Tubulin-Different-Phenotype (%)” value [8] was 10% and the “Total Cell Count” value [8] was 118. For the same compound, the “Population Apoptotic (%)” value [9] was 60%, the “Population Fragmented Nuclei (%)” value [9] was 36% and the “Population Healthy Nuclei (%)” value [9] was 45%. For the same compound, the “Population Hoechst High Intensity Objects (%)” value [9] was 14%, the “Population Membrane Permeable-Phenotype (%)” value [9] was 32% and the “Population Mitochondria Different-Phenotype (%)” value [9] was 5%. The “Population Mitotic Cells (%)” value [9] was 40%, the “Population Normal (%)” value [9] was 85% and the “Population Pyknosed Nuclei (%)” value [9] was 17%. The “Population Tubulin-Different-Phenotype (%)” value [9] was 34%, the “Total Cell Count” value [9] was 133 and the “Population Apoptotic (%)” value [10] was 0%. The “Population Fragmented Nuclei (%)” value [10] was 15%, the “Population Healthy Nuclei (%)” value [10] was 83% and the “Population Hoechst High Intensity Objects (%)” value [10] was 5%. For the same compound, the “Population Membrane Permeable-Phenotype (%)” value [10] was 13%, the “Population Mitochondria Different-Phenotype (%)” value [10] was 0% and the “Population Mitotic Cells (%)” value [10] was 100%. For the same compound, the “Population Normal (%)” value [10] was 94%, the “Population Pyknosed Nuclei (%)” value [10] was 0% and the “Population Tubulin-Different-Phenotype (%)” value [10] was 36%. The “Total Cell Count” value [10] was 137, the “Population Apoptotic (%)” value [11] was 69% and the “Population Fragmented Nuclei (%)” value [11] was 31%. The “Population Healthy Nuclei (%)” value [11] was 59%, the “Population Hoechst High Intensity Objects (%)” value [11] was 22% and the “Population Membrane Permeable-Phenotype (%)” value [11] was 3%. For the same compound, the “Population Mitochondria Different-Phenotype (%)” value [11] was 47%, the “Population Mitotic Cells (%)” value [11] was 30% and the “Population Normal (%)” value [11] was 77%. The “Population Pyknosed Nuclei (%)” value [11] was 9%, the “Population Tubulin-Different-Phenotype (%)” value [11] was 80% and the “Total Cell Count” value [11] was 186. The “Population Apoptotic (%)” value [12] was 50%, the “Population Healthy Nuclei (%)” value [12] was 64% and the “Population Hoechst High Intensity Objects (%)” value [12] was 9%. The “Population Membrane Permeable-Phenotype (%)” value [12] was 8%, the “Population Mitochondria Different-Phenotype (%)” value [12] was 2% and the “Population Mitotic Cells (%)” value [12] was 50%. The “Population Normal (%)” value [12] was 90%, the “Population Pyknosed Nuclei (%)” value [12] was 3% and the “Population Tubulin-Different-Phenotype (%)” value [12] was 29%. The “Total Cell Count” value [12] was 123.

For `CCn1c(=O)c(-c2ccc(Cl)cc2Cl)cc2cnc(Nc3ccc(N4CCNCC4)c(F)c3)nc21`, the “Population Apoptotic (%)” value [3] was 33% and 53% and 60%, the “Population Fragmented Nuclei (%)” value [3] was 33% and 37% and 26% and the “Population Healthy Nuclei (%)” value [3] was 39% and 46% and 56%. For the same compound, the “Population Hoechst High Intensity Objects (%)” value [3] was 69% and 59% and 37%, the “Population Mitochondria Different-Phenotype (%)” value [3] was 11% and 6% and 5% and the “Population Mitotic Cells (%)” value [3] was 66% and 46% and 39%. For the same compound, the “Population Normal (%)” value [3] was 30% and 41% and 62%, the “Population Pyknosed Nuclei (%)” value [3] was 27% and 16% and the “Population Fragmented Nuclei (%)” value [4] was 44% and 57% and 61%. The “Population Healthy Nuclei (%)” value [4] was 18% and 35% and 19%, the “Population Hoechst High Intensity Objects (%)” value [4] was 50% and 51% and 70% and the “Population Normal (%)” value [4] was 50% and 48% and 29%. The “Total Cell Count” value [4] was 206 and 112 and 242, the “Population Apoptotic (%)” value [7] was 47% and 66% and 63% and the “Population Fragmented Nuclei (%)” value [7] was 40% and 37% and 23%. For the same compound, the “Population Healthy Nuclei (%)” value [7] was 32% and 38% and 58%, the “Population Hoechst High Intensity Objects (%)” value [7] was 72% and 65% and 42% and the “Population Mitochondria Different-Phenotype (%)” value [7] was 14% and 20% and 7%. For the same compound, the “Population Mitotic Cells (%)” value [7] was 52% and 33% and 36%, the “Population Normal (%)” value [7] was 27% and 34% and 57% and the “Population Pyknosed Nuclei (%)” value [7] was 24% and 17%. For the same compound, the “Population Tubulin-Different-Phenotype (%)” value [7] was 33% and 32%, the “Total Cell Count” value [7] was 236 and 703 and 456 and the “Population Apoptotic (%)” value [8] was 100% and 71% and 73%. The “Population Fragmented Nuclei (%)” value [8] was 41% and 62% and 53%, the “Population Healthy Nuclei (%)” value [8] was 31% and 23% and 24% and the “Population Hoechst High Intensity Objects (%)” value [8] was 44% and 54% and 74%. For the same compound, the “Population Normal (%)” value [8] was 55% and 45% and 25%, the “Population Pyknosed Nuclei (%)” value [8] was 26% and 13% and 22% and the “Total Cell Count” value [8] was 225 and 111 and 256. For the same compound, the “Population Apoptotic (%)” value [11] was 35%, the “Population Fragmented Nuclei (%)” value [11] was 36% and the “Population Healthy Nuclei (%)” value [11] was 46%. For the same compound, the “Population Hoechst High Intensity Objects (%)” value [11] was 67%, the “Population Membrane Permeable-Phenotype (%)” value [11] was 30% and the “Population Mitochondria Different-Phenotype (%)” value [11] was 15%. For the same compound, the “Population Mitotic Cells (%)” value [11] was 64%, the “Population Normal (%)” value [11] was 32% and the “Population Pyknosed Nuclei (%)” value [11] was 16%. For the same compound, the “Population Tubulin-Different-Phenotype (%)” value [11] was 15%, the “Total Cell Count” value [11] was 255 and the “Population Apoptotic (%)” value [12] was 71%. For the same compound, the “Population Fragmented Nuclei (%)” value [12] was 60%, the “Population Healthy Nuclei (%)” value [12] was 31% and the “Population Hoechst High Intensity Objects (%)” value [12] was 76%. The “Population Membrane Permeable-Phenotype (%)” value [12] was 65%, the “Population Mitochondria Different-Phenotype (%)” value [12] was 7% and the “Population Mitotic Cells (%)” value [12] was 28%. The “Population Normal (%)” value [12] was 23%, the “Population Pyknosed Nuclei (%)” value [12] was 8% and the “Total Cell Count” value [12] was 348.
